The subject of assay [1] is Mel-Ab. Briefly: Reduction of MITF level in 24 hrs serum starved mouse Mel-Ab cells at 25 ug/ml measured after 3 hrs followed by MG132/chloroquine for 1 hr by Western blot analysis. The class given is functional. Particulars: 50 uM, in the assay text read “50 uM” for “25 ug/ml”. Summed up: (§1)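 After serum starvation, Mel-Ab cells pretreated 1 h with 25 µg/mL cycloheximide, then 1 h with 25 µM MG132 and/or 100 µM chloroquine, then 3 h with 50 µM compound. MITF detected by Western blot of whole-cell lysates.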

The subject of assay [2] is Mel-Ab. Briefly: Cytotoxicity against mouse Mel-Ab cells at 1 to 100 uM after 24 hrs by crystal violet assay. Type of assay: functional, cell-based. Summed up:
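Mel-Ab (spontaneously immortalized mouse melanocytes; DMEM, 10% FBS, 100 nM TPA, 1 nM CT, 37 °C, 5% CO2) exposed 24 h to 1, 10, 50, 100 µM. Crystal violet staining (0.1% in 10% ethanol, 5 min, room temperature), four water rinses, dye extracted with 95% ethanol, absorbance read at 590 nm.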

Assay [3] has as its system Mel-Ab. Nature of the assay: Induction of ERK activity in 24 hrs serum starved mouse Mel-Ab cells at 50 uM by Western blot analysis. Type of assay: cell-based. Put shortly: (§2)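 Mel-Ab cells serum-starved 24 h, then given 50 µM for the indicated times up to 360 min. Whole-cell lysates run at 10 µg protein per lane by SDS-PAGE and blotted on PVDF. Probed with 1:1000 antibodies to phospho-ERK, phospho-Akt, MITF and tyrosinase; actin served as loading control.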

The test system of assay [4] is Mel-Ab. Nature of the assay: Inhibition of melanin synthesis in mouse Mel-Ab cells assessed as in melanin content after 4 hrs by ELISA. The conditions noted are these: in the assay text read “4 days” for “4 hrs”. The class given is functional, cell-based. Put shortly:
(§3)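 Mel-Ab melanocytes in TPA/CT-supplemented DMEM given 1–100 µM for four days. Cells photographed under phase contrast. Pellets then dissolved in 1 N NaOH, 100 °C, 30 min, spun 16000g for 20 min, supernatant OD read at 400 nm. Mean ± SD of three replicate experiments, compared with untreated control.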

In assay [5] the test system is Mel-Ab. Briefly: Reduction of MITF level in 24 hrs serum starved mouse Mel-Ab cells […] measured after 3 hrs followed by MG132 proteasome inhibitor for 1 hr by Western blot analysis. Type of assay: functional. Summed up:
as §1

Assay [6] in a line: Inhibition of melanin synthesis in mouse Mel-Ab cells assessed as reduction in melanin synthesis at 50 uM after 4 hrs by phase-contrast microscopy in presence of PD-98059 ERK pathway inhibitor. The class given is functional, cell-based. The conditions noted are these: in the assay text read “4 days” for “4 hrs”. Put shortly: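 Mel-Ab cells pretreated 1 h with 20 µM PD98059, then cultured four days with 50 µM compound. Phase-contrast photography, then melanin read as OD 400 nm after dissolving pellets in 1 N NaOH at 100 °C. Triplicate determinations, mean ± SD.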

For assay [7], the target named is T1, Tyrosinase (Mus musculus) (UniProt P11344).
T1 sequence (whole entry): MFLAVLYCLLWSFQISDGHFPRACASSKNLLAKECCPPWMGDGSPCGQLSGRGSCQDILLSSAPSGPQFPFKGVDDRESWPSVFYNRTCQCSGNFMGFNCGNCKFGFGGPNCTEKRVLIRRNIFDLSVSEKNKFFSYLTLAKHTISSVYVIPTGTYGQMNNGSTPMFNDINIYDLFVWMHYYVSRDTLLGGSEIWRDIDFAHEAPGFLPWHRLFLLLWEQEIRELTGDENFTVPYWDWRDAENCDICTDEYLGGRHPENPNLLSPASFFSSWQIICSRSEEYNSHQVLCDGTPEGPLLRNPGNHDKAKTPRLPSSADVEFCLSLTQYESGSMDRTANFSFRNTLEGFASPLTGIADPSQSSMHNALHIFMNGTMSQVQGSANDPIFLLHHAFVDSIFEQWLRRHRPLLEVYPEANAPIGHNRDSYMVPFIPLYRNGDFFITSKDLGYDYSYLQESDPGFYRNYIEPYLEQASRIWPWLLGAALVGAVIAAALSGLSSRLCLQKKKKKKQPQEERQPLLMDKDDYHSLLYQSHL
Nature of the assay: Inhibition of tyrosinase activity in mouse Mel-Ab cells assessed as inhibition of melanogenesis at 1 to 100 uM by ELISA.

Assay [8] relates to Mel-Ab. Nature of the assay: Induction of ERK activity in 24 hrs serum starved mouse Mel-Ab cells at 50 uM by Western blot analysis in presence of PD-98059. Type of assay: cell-based.
Assay [9] deals with Mel-Ab. Nature of the assay: Reduction of tyrosinase protein level in 24 hrs serum starved mouse Mel-Ab cells at 50 uM measured after 24 to 72 mins by Western blot analysis. Particulars: in the assay text read “24 to 72 hrs” for “24 to 72 mins”. Type of assay: functional. Put shortly:
(§4)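 Mel-Ab cells cultured 24–72 h with 50 µM. Whole-cell lysates (10 µg protein/lane) analysed by Western blot for MITF and tyrosinase, with actin as loading control.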

Assay [10] concerns Mel-Ab. Nature of the assay: Inhibition of melanin synthesis in mouse Mel-Ab cells assessed as reduction in melanin synthesis at 1 to 100 uM after 4 hrs by phase-contrast microscopy. Type of assay: functional, cell-based. Particulars: in the assay text read “4 days” for “4 hrs”. Put shortly:
as §3

Assay [11] concerns Mel-Ab. Briefly: Reduction of MITF level in 24 hrs serum starved mouse Mel-Ab cells at 50 uM measured after 3 hrs by Western blot analysis in presence of PD-98059.
In assay [12] the test system is Mel-Ab. Nature of the assay: Reduction of MITF level in 24 hrs serum starved mouse Mel-Ab cells […] measured after 3 hrs followed by chloroquine lysosomal proteolysis inhibitor for 1 hr by Western blot analysis. The class given is functional. Put shortly: as §1
Assay [13] concerns the target T2, Microphthalmia-associated transcription factor (Mus musculus) (UniProt Q08874).
T2 sequence (whole entry): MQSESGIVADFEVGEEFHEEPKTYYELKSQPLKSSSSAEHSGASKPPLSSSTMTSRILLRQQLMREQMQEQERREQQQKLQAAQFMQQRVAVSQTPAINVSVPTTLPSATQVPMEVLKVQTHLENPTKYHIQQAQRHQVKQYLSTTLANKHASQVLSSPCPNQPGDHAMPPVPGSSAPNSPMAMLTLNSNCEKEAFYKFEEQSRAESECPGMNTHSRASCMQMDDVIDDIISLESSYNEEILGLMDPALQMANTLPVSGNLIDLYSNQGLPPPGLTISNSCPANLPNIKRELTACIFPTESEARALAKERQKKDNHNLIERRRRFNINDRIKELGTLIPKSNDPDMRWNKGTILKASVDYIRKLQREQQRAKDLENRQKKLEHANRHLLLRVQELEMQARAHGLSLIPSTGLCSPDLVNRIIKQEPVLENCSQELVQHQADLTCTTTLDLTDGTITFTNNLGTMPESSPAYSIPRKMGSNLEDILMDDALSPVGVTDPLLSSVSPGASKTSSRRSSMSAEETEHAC
Briefly: Down regulation of MITF activity in 24 hrs serum starved mouse Mel-Ab cells at 50 uM measured after 60 to 360 mins by Western blot analysis. Type of assay: cell-based. Summed up: as §2

In assay [14] the test system is Mel-Ab. Nature of the assay: Reduction of MITF level in 24 hrs serum starved mouse Mel-Ab cells at 50 uM measured after 24 to 72 mins by Western blot analysis. Type of assay: functional. Particulars: in the assay text read “24 to 72 hrs” for “24 to 72 mins”. Put shortly: as §4

Here are results for one molecule from ChEMBL document CHEMBL1158586, “Hypopigmentary action of dihydropyranocoumarin D2, a decursin derivative, as a MITF-degrading agent” (J Nat Prod, 2010).

SMILES strings stand for the structures. The source made the active and inactive calls. No cut-off for these calls is given here.

For the molecule `CC1(C)Oc2cc3oc(=O)ccc3cc2C[C@@H]1OC(=O)/C=C/c1ccccc1`, the outcome (with Mel-Ab [1]; with Mel-Ab [3]; in assay [7]; with Mel-Ab [9]; with Mel-Ab [10]; in [13]) was Active. Besides, the outcome in the assay on Mel-Ab [14] was Active. In addition, the outcome (in the assay with Mel-Ab [2]; in the assay with Mel-Ab [5]; in assay [6]; in the assay on Mel-Ab [8]; with Mel-Ab [11]; in the assay on Mel-Ab [12]) was inactive. Besides, the Activity entry in the assay on Mel-Ab [4] is “Dose-dependent effect”.
